This is an account of results in ChEMBL document CHEMBL1124938, “Antihypertensive dihydropyridines with 1,4,4-trisubstitution” (1990).

For assay [1], the system named is Rattus norvegicus. The assay is described as follows: Antihypertensive effects in conscious, unrestrained, spontaneously hypertensive rats after 30 mg/kg i.p. administration. The class given is functional. Conditions: route intraperitoneal. The method in brief: (§1)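 SHR housed singly with free access to tap water, overnight recovery before testing. Compound suspended in 1% methylcellulose, given once ip at 30 mg/kg or by oral gavage at 100 mg/kg (n = 3); concurrent controls (n = 3) got 1 mL vehicle by same route. MAP recorded continuously 24 h; value is maximum change from concurrent control, mean ± SEM.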

In assay [2] the test system is Rattus norvegicus. Kind of assay: Antihypertensive effects in conscious, unrestrained, spontaneously hypertensive rats after 100 mg/kg p.o. administration. Conditions: route oral. The class given is functional. The method in brief: as §1
Assay [3] relates to Rattus norvegicus. Kind of assay: Total antihypertensive activity was obtained from the area between compound and control MAP (mean arterial pressure) curves, after (ip) 30 mg/kg administration in spontaneously hypertensive rats (SHR). The class given is functional, Artery. The method in brief:
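SHR dosed once ip at 30 mg/kg in 1% methylcellulose suspension (n = 3), with vehicle-dosed concurrent controls (n = 3). MAP recorded continuously over 24 h; time points 0, 0.25, 0.5, 1, 2, 4, 6, 12, 18 and 24 h used. Value is area between drug and control MAP curves, in mmHg × h.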

Molecules are shown by their SMILES.

For `CN(C)CC(=O)N1C=CC(c2ccccc2)(c2ccccc2)C=C1.Cl`, the “Max change in blood pressure” value is reported as -29 mmHg in assay [1] and -12 mmHg in assay [2]. This compound displayed an Antihypertensive activity in assay [3] of 362 mmHg·h.

Regarding `CC1(C)C=CN(C(=O)c2ccc[nH]2)C=C1`, the results for the “Max change in blood pressure” value in assay [1] and in assay [2] were 6 mmHg and -7 mmHg, respectively.

For `CC1(C)C=CN(C(=O)C(c2ccccc2)c2ccccc2)C=C1`, the “Max change in blood pressure” value in assay [1] is on record as -9 mmHg; in assay [2], -6 mmHg.

Regarding `COc1ccc(CCN2C=CC(c3ccccc3)(c3ccccc3)C=C2)cc1OC`, the “Max change in blood pressure” value in assay [1] and in assay [2] was -7 mmHg in each case.

On to `CC1(C)C=CN(C(=O)c2cccnc2)C=C1`, for which the “Max change in blood pressure” value in assay [1] is on record as -19 mmHg; in assay [2], -26 mmHg. This compound also showed an Antihypertensive activity in assay [3] of 291 mmHg·h.

On to `COC(=O)CCCN1C=CC(c2ccc(OC)cc2)(c2ccc(OC)cc2)C=C1`, for which the “Max change in blood pressure” value in assay [1] is 11 mmHg; in assay [2], -21 mmHg.

Turning to `CNC(=O)N1C=CC(C)(C)C=C1`, the “Max change in blood pressure” value in assay [1] is recorded as -34 mmHg; in assay [2] it was -41 mmHg.

In the case of `CC1(C)C=CN(/C(=N/c2ccccc2)N2CCCC2)C=C1.O=C(O)/C=C\C(=O)O`, the “Max change in blood pressure” value in assay [1] amounted to 27 mmHg; in assay [2] it was 19 mmHg.

As for `O=C(c1ccccc1)N1C=CC(c2ccccc2)(c2ccccc2)C=C1`, the results for the “Max change in blood pressure” value in assay [1] and in assay [2] were 11 mmHg and 12 mmHg, respectively.

With `CN(C)CCN1C=CC(C)(C)C=C1`, the “Max change in blood pressure” value is reported as -32 mmHg in assay [1] and -10 mmHg in assay [2]. The compound also displayed an Antihypertensive activity in assay [3] of 281 mmHg·h.

Regarding `COC(=O)CCCCN1C=CC(C)(C)C=C1`, the entries for the “Max change in blood pressure” value in assay [1] and in assay [2] were -58 mmHg and -11 mmHg, respectively. For the same compound, the Activity in assay [3] was found to be 943 mmHg·h.

In the case of `COC(=O)CCCN1C=CC(C)(C)C=C1`, the “Max change in blood pressure” value is -42 mmHg in assay [1] and -45 mmHg in assay [2]. Also, the Activity in assay [3] came to 696 mmHg·h.

`COC(=O)C1=C(C)NC(C)=C(C(=O)OC)C1c1ccccc1[N+](=O)[O-]` [NIFEDIPINE]: the “Max change in blood pressure” value in assay [1] is listed as -71 mmHg; in assay [2], -68 mmHg.

Take `CN(C)CC(=O)N1C=CC(C)(C)C=C1.O=C(O)/C=C\C(=O)O`: the “Max change in blood pressure” value in assay [1] is given as -52 mmHg; in assay [2] it was -39 mmHg. Besides, the Activity in assay [3] was found to be 132 mmHg·h.

For the compound `CC1(C)C=CN(C(=O)Nc2ccccc2)C=C1`, the figures for the “Max change in blood pressure” value in assay [1] and in assay [2] were -24 mmHg and -15 mmHg, respectively.

With `CN(C)CCN1C=CC(c2ccccc2)(c2ccccc2)C=C1`, the “Max change in blood pressure” value was -30 mmHg in assay [1] and -14 mmHg in assay [2].

`Cc1csc(N2C=CC(C)(C)C=C2)n1`: the figures for the “Max change in blood pressure” value in assay [1] and in assay [2] were 14 mmHg and -21 mmHg, respectively.

As to `CC1(C)C=CN(C(=O)c2ccccc2)C=C1`, the “Max change in blood pressure” value in assay [1] is recorded as -21 mmHg; in assay [2], -27 mmHg. For the same compound, in assay [3], the Antihypertensive activity came out at 210 mmHg·h.

For the compound `COC(=O)CCN1C=CC(C)(C)C=C1`, the “Max change in blood pressure” value in assay [1] is recorded as -71 mmHg; in assay [2], -19 mmHg. In assay [3], this compound returned an Activity of 1360 mmHg·h.

For the compound `COc1ccc(CC(=O)N2C=CC(C)(C)C=C2)cc1OC`, the “Max change in blood pressure” value in assay [1] is -21 mmHg; in assay [2] it was 23 mmHg.

`CNC(=O)N1C=CC(c2ccccc2)(c2ccccc2)C=C1`: the “Max change in blood pressure” value is recorded as 17 mmHg in assay [1] and -11 mmHg in assay [2].
